From ChEMBL document CHEMBL4130555, “Heterodimeric Diterpenoids Isolated from Euphorbia ebracteolata Roots and Their Inhibitory Effects on α-Glucosidase” (J Nat Prod, 2017)

Columns and labels:
[1] = Inhibition of acetyltransferase activity of Mycobacterium tuberculosis H37Rv GlmU expressed in Escherichia coli BL21(DE3) using acetylcoA as substrate after 30 mins
A2780 = assay: Cytotoxicity against human A2780 cells by MTT assay; assay type: functional, cell-based
HCT-8 = assay: Cytotoxicity against human HCT8 cells by MTT assay; assay type: functional, cell-based
Bel-7402 = assay: Cytotoxicity against human Bel7402 cells by MTT assay; assay type: functional, cell-based
A549 = assay: Cytotoxicity against human A549 cells by MTT assay; assay type: functional, cell-based
[2] = Inhibition of baker's yeast alpha-glucosidase using p-nitrophenyl-alpha-D-glucopyranoside as substrate preincubated for 0.5 hrs followed by substrate addition measured for 0.5 hrs; parameters: species or system Saccharomyces cerevisiae
Outline: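 Enzyme activity measured with p-NPG as substrate, acarbose run alongside as positive control; procedure follows a previously published protocol.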

BGC-823 = assay: Cytotoxicity against human BGC823 cells by MTT assay; assay type: functional, cell-based
[3] = Non-competitive inhibition of baker's yeast alpha-glucosidase using p-nitrophenyl alpha-D-glucopyranoside as substrate preincubated for 0.5 hrs followed by substrate addition measured for 0.5 hrs by Lineweaver-Burk plot analysis; parameters: species or system Saccharomyces cerevisiae

SMILES	IC50 [1]	IC50 (A2780)	IC50 (HCT-8)	IC50 (Bel-7402)	IC50 (A549)	IC50 [2]	IC50 (BGC-823)	Ki [3]
C=C[C@@]1(C)CC[C@]2(C)c3cc4c(c(C)c3CC[C@H]2C1)O[C@@H]1C2=C(C)C(=O)O[C@@]2(O4)[C@H](O)[C@H]2[C@]3(C)CCCC(C)(C)[C@H]3CC[C@@]12O	41.9 µM	> 100 µM	> 100 µM	> 100 µM	> 100 µM	50.4 µM	> 100 µM	
C[C@H]1O[C@H](O[C@H]2[C@H](O)[C@@H](O)[C@@H](O[C@H]3[C@H](O)[C@@H](O)C(O)O[C@@H]3CO)O[C@@H]2CO)[C@H](O)[C@@H](O)[C@@H]1N[C@H]1C=C(CO)[C@@H](O)[C@H](O)[C@H]1O (stereo partly specified) [ACARBOSE]						579 µM		
C=C[C@@]1(C)CC[C@]2(C)c3cc(O[C@@]45OC(=O)C(C)=C4[C@H]4O[C@]46CC[C@@H]4C(C)(C)CCC[C@@]4(C)[C@@H]6[C@H]5O)c(O)c(C)c3CC[C@H]2C1	> 100 µM	> 100 µM	> 100 µM	> 100 µM	> 100 µM	7.94 µM	> 100 µM	10.8 µM
